According to article PMC4467258 (Clinical Pharmacology in Drug Development, 2014):
Values after ≈ are worked out from the molar mass of the structure shown. Values joined by “and” are separate entries in the source; they are usually repeats but may differ in a detail not shown here. Equal values may be shown once. Read-outs that look alike come from different tables or passages of the source. Marks after values point to notes of the source that are not given here.

Tests used:
[1] = Solubility; type: physicochemical
[2] = cited from earlier work
[3] = Biopharmaceutics Classification System characteristics; type: physicochemical; details: high permeability and poor solubility; no official regulatory decision yet
[4] = type: in vivo, human; details: for AUC(0-inf): AUC0−∞; for Tmax: median (range)
Summary of the method: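 Open-label, randomized 4-period crossover in healthy adults (18–65 y, ≥40 kg). Each received single 1500-mg free-base-equivalent doses: 60-min IV mesylate infusion, tablet fasted or after a 490-calorie moderate-fat meal, and oral mesylate solution fasted, with 3-day washouts. Plasma sampled predose to 72 h; LC-MS/MS (5–5000 ng/mL). Noncompartmental analysis; bioavailability from oral vs IV AUC0−∞; log-transformed mixed-effects model; CVw from residual MSE.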

[5] = Safety and tolerability; type: in vivo, human
Summary of the method: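 Open-label, randomized, 4-period balanced crossover in healthy adults (18–65 years, ≥40 kg; women of non-childbearing potential only). Single 1500-mg (free base equivalent) dose of test compound (peptide deformylase inhibitor) as IV mesylate salt solution, 60-minute infusion, fasted; 3-day washout between periods. Safety from observed AEs and changes over time in hematology, clinical chemistry, urinalysis, vital signs and ECGs, summarized descriptively.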

[6] = Fed to fasted, free base tablet
[7] = human, plasma, oral, 1500 mg, mean (SD), 1500-mg free base tablet, fasted state
[8] = human, plasma, po, 1500 mg, mean (SD), 1500-mg oral MS solution, fasted state

For Cc1nc(NNC(=O)[C@H](CC2CCCC2)CN(O)C=O)c(F)c(N2CCN3CCOC[C@@H]3C2)n1 [GSK1322322], the solubility ([1]; fasted state-simulated intestinal fluid, pH 6.5, fassif) is listed as roughly 0.5 mg/mL (≈ 1.04 mM), the solubility ([1]; pH 3.5) is listed as 40 mg/mL (≈ 83.4 mM) and the “Relative bioavailability fed vs fasted” value ([2]; free base tablet 1000 mg) is listed as 119%. The Cmax ([2]; single 1500-mg IV dose, first-time-in-human IV study) was 25500 ng/mL, the Absolute bioavailability ([2]; tablet formulation 1500 mg, previous phase I study) was 56% and the “Biopharmaceutics Classification System class” value [3] was “Class 2”. For the same compound, the “Relative bioavailability, ratio of geometric least square mean Cmax (90% CI)” value ([4]; Fasted to MS) was 0.57 (0.48, 0.69), the “Tmax estimated median difference (90% CI)” value ([4]; Fasted to MS) was 0.13 (0.00, 0.37) ^c h and the “Relative bioavailability, ratio of geometric least square mean AUC0−∞ (90% CI)” value ([4]; Fasted to MS (free base tablet fasted vs oral MS solution)) was 0.62 (0.56, 0.69). The “Relative bioavailability, ratio of geometric least square mean Cmax (90% CI)” value ([4]; Fed to MS) was 0.57 (0.47, 0.68), the “Tmax estimated median difference (90% CI)” value ([4]; Fed to MS) was 0.99 (0.63, 1.74) ^d h and the “Relative bioavailability, ratio of geometric least square mean AUC0−∞ (90% CI)” value ([4]; Fed to MS (free base tablet fed vs oral MS solution)) was 0.84 (0.76, 0.94). The “Food effect, ratio of geometric least square mean AUC0−∞ (90% CI)” value [4, 6] was 1.36 (1.22, 1.51), the “Food effect, ratio of geometric least square mean Cmax (90% CI)” value [4, 6] was 0.99 (0.82, 1.18) and the “Tmax estimated median difference (90% CI)” value [4, 6] was 0.88 (0.50, 1.25) ^e h. For the same compound, the Relative bioavailability ([4]; free base tablet after a meal vs fasted state) was 136%, the “Absolute bioavailability, ratio of geometric least square mean AUC0−∞ (90% CI)” value (from here on “Absolute bioavailability, ratio … (90% CI)”) ([4]; free base tablet fasted vs IV, 1500 mg) was 0.57 (0.51, 0.63) and the Relative bioavailability ([4]; free base tablet fasted vs oral mesylate salt solution fasted) was 62%. The “Absolute bioavailability, ratio … (90% CI)” value ([4]; free base tablet fed vs IV, 1500 mg) was 0.77 (0.69, 0.86), the Relative bioavailability ([4]; free base tablet fed vs oral mesylate salt solution fasted) was 84% and the “Increase in AUC0−∞ with food” value ([4]; free base tablet, fed vs fasted state, moderate-fat/calorie meal) was 36%. It also gave a Vd ([4]; human, plasma, iv, 1500 mg) of 69.2 L, a clearance ([4]; human, plasma, iv, 1500 mg) of 367 mL/min and an AUC(0-inf) ([4]; human, plasma, iv, 1500 mg, mean (SD), 1500-mg IV MS solution, 60-minute infusion) of 75400 ng·h/mL. The Cmax ([4]; human, plasma, iv, 1500 mg, mean (SD), 1500-mg IV MS solution) was 28600 ng/mL, the Tmax ([4]; human, plasma, iv, 1500 mg, 1500-mg IV MS solution) was 1 h and the half-life ([4]; human, plasma, iv, 1500 mg, t1/2, mean (SD), 1500-mg IV MS solution) was 10.3 h. For the same compound, the AUC(0-inf) [4, 7] was 46100 ng·h/mL, the AUC(0-inf) ([4]; human, plasma, oral, 1500 mg, mean (SD), 1500-mg free base tablet, fed state (moderate-fat/calorie meal)) was 58900 ng·h/mL and the Cmax [4, 7] was 17100 ng/mL. It also gave a Cmax ([4]; human, plasma, oral, 1500 mg, mean (SD), 1500-mg free base tablet, fed state) of 15500 ng/mL, a Tmax ([4]; human, plasma, oral, 1500 mg, 1500-mg free base tablet, fasted state) of 0.5 h and a Tmax ([4]; human, plasma, oral, 1500 mg, 1500-mg free base tablet, fed state) of 1.5 h. It also gave a half-life ([4]; human, plasma, oral, 1500 mg, t1/2, mean (SD), 1500-mg free base tablet, fasted state) of 9.4 h, a half-life ([4]; human, plasma, oral, 1500 mg, t1/2, mean (SD), 1500-mg free base tablet, fed state) of 8.7 h and a half-life ([4]; human, plasma, other: IV or oral, 1500 mg, t1/2, range of means after single-dose IV or oral administration) of 8.7 to 10.3 h. For the same compound, the AUC(0-inf) [4, 8] was 69700 ng·h/mL, the Cmax [4, 8] was 25800 ng/mL and the Tmax ([4]; human, plasma, po, 1500 mg, 1500-mg oral MS solution, fasted state) was 0.5 h. The half-life ([4]; human, plasma, po, 1500 mg, t1/2, mean (SD), 1500-mg oral MS solution, fasted state) was 9.6 h, the Varea ([4]; mean (SD), 1500-mg IV MS solution) was 317.2 (131.5) L and the CL/F ([4]; mean (SD), 1500-mg free base tablet, fasted state) was 42.6 (26.6) L/h. For the same compound, the CL/F ([4]; mean (SD), 1500-mg free base tablet, fed state) was 28.4 (9.0) L/h, the CL/F ([4]; mean (SD), 1500-mg oral MS solution, fasted state) was 23.8 (7.3) L/h and the “Absolute bioavailability, ratio … (90% CI)” value ([4]; oral MS solution fasted vs IV, 1500 mg) was 0.92 (0.82, 1.02). The “CVw (within coefficient of variation) of AUC0−∞” value ([4]; pooled across regimens) was 22%, the “CVw (within coefficient of variation) of Cmax” value ([4]; pooled across regimens) was 39% and 38.7% and the “Withdrawal because of a drug-related AE (bronchospasm)” value ([5]; IV 1500 mg, period 3) was “One volunteer was withdrawn”. The “Vital signs, chemistry, or hematology data” value ([5]; all treatments) was “No apparent trends or changes from baseline”, the “Intensity of adverse events” value ([5]; all treatments, single 1500-mg doses) was “mild-to-moderate” and the “Volunteers with an AE per treatment” value ([5]; range across the four treatments) was 42–65%.
